Data taken from publication PMC6119551 (Neuropharmacology, 2018).

How the values were obtained:
[1] = biological target: 5-HT2A receptors in rat brain tissue (Rattus norvegicus, UniProt P14842); experiment: [3H]M100907 radioligand binding in rat brain tissue
human 5-HT2A receptors [2] = biological target: T1, human 5-HT2A receptors (Homo sapiens, UniProt P28223); experiment: Calcium mobilization, HEK293 cells expressing human 5-HT2A; format: cell-based; settings: for Emax: HEK293, read-out: 5-HT2A Mobilization of Calcium %Emax; for Fold more potent than NBOMe counterpart in 5-HT2A-mediated calcium mobilization: 2C-C vs 25C-NBOMe, 2C-I vs 25I-NBOMe
human 5-HT2C receptors = biological target: T2, human 5-HT2C receptors (Homo sapiens, UniProt P28335); experiment: Calcium mobilization, HEK293 cells expressing human 5-HT2C; format: cell-based; settings: for Emax: HEK293, read-out: 5-HT2C Mobilization of Calcium % Emax
T2 sequence (P28335 33-458): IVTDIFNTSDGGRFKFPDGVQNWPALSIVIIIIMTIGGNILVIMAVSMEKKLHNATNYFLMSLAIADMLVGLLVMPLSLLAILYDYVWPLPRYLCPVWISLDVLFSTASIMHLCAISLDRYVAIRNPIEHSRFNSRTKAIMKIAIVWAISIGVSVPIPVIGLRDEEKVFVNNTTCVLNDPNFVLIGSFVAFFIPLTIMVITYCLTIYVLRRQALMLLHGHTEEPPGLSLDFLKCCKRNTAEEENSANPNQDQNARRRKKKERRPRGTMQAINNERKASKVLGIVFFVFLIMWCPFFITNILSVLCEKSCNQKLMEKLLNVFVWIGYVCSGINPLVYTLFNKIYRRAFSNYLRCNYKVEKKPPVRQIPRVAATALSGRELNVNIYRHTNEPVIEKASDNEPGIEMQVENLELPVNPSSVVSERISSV

male rats [3] = experiment: Wet dog shakes; format: in vivo, rat; settings: sc; for Doses significantly increasing summed WDS vs vehicle: Bonferroni p<0.05
Procedure, shortened: (§1)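 Male Sprague-Dawley rats (250–300 g) with ≥2 weeks of acclimation, one sc injection per weekly session of saline or one of 4 doses (1.0 mL/kg), N=9/group. Dose ranges were 0.03–1.0, 0.01–0.3 or 0.1–3.0 mg/kg depending on compound. WDS and BMC were counted by a non-blind rater in eight 90-s periods every 15 min and summed. ED50 came from nonlinear regression of score versus log dose on the rising phase.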

male rats [4] = experiment: Back muscle contractions; format: in vivo, rat; settings: sc; for Doses significantly increasing summed BMC vs vehicle: rats, Bonferroni p<0.05; for Rat BMC ED50: summed BMC over 2 h, rising phase of dose-effect function
Procedure, shortened: as §1

male rats [5] = experiment: Body temperature via implanted transponder; format: in vivo, rat; settings: sc, all doses tested, 15-120 min post-injection
human 5-HT2A receptors [6] = biological target: T1, human 5-HT2A receptors; settings: 25C-NBOMe vs 2C-C, 25I-NBOMe vs 2C-I; ref Rickli et al., 2015; cited from earlier work
rats = settings: cited from earlier work
mice [7] = settings: ref Gatch et al., 2017; cited from earlier work
[8] = ref Eshleman et al. (2014); cited from earlier work
5-HT2A receptor [9] = settings: ref Eshleman et al. (2014); cited from earlier work
5-HT2A receptor [10] = settings: ref Eshleman et al. (2014); cited from earlier work; remark: listed apart in the source
mice [11] = settings: sc, ref Halberstadt and Geyer, 2014; cited from earlier work
male rats [12] = experiment: M100907 antagonism of agonist-induced WDS and BMC; format: in vivo, rat
Procedure, shortened: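 Male Sprague-Dawley rats got sc M100907 (0.1 mg/kg in 1:9 DMSO:saline) or its vehicle 30 min before sc agonist or saline, with agonists at fixed doses of 0.03–1.0 mg/kg. Summed WDS and BMC came from eight 90-s observations at 15-min intervals by a non-blind rater. Rats were tested weekly, N=9/group, by Bonferroni comparison with Veh/Veh.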

5-HT2A = settings: ref Marek and Aghajanian, 1994; cited from earlier work
[13] = 0.1 mg/kg M100907 30 min before 0.03 mg/kg 25C-NBOMe
[14] = 0.1 mg/kg M100907 30 min before 0.1 mg/kg 25I-NBOMe
[15] = 0.1 mg/kg M100907 30 min before 0.3 mg/kg 2C-C
[16] = 0.1 mg/kg M100907 30 min before 1.0 mg/kg 2C-I
[17] = 0.1 mg/kg M100907 30 min before 1.0 mg/kg DOI sc

Chain of 5-HT2A receptors in rat brain tissue (P14842 whole entry): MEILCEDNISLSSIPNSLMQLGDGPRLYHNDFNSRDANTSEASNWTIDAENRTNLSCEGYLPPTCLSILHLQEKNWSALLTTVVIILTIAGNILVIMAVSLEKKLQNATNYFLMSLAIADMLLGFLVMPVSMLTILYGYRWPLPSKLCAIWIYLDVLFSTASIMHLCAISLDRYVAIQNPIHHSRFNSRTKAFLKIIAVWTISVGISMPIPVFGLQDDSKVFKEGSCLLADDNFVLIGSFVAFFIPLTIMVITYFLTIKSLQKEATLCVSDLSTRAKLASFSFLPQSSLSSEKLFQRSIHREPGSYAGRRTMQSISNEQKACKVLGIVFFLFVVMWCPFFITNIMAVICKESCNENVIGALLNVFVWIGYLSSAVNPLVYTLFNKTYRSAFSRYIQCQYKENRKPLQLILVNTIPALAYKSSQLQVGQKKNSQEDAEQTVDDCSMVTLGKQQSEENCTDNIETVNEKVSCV
T1 sequence (P28223 whole entry): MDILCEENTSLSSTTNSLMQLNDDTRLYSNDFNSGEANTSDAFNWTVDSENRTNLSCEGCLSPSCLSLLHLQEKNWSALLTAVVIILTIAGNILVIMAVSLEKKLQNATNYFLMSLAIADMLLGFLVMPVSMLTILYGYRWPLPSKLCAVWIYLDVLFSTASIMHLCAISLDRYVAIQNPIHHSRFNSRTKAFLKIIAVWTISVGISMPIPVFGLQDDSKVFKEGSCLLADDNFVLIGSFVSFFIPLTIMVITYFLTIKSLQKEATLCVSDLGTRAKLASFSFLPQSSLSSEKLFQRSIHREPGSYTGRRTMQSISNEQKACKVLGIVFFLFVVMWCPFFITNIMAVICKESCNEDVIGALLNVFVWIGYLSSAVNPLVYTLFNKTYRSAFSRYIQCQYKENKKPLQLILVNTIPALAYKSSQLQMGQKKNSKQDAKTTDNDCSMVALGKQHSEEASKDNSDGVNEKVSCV

| Structure (SMILES) | IC50 [1] | Emax (human 5-HT2A receptors [2]) | EC50 (human 5-HT2C receptors) | Emax (human 5-HT2C receptors) | Doses significantly increasing summed WDS vs vehicle (male rats [3]; rats) | Doses significantly increasing summed BMC vs vehicle (male rats [4]) | Effect on body temperature (male rats [5]) | EC50 (human 5-HT2A receptors [2]) | Fold greater affinity for human 5-HT2A receptors than 2C counterpart (human 5-HT2A receptors [6]) | Effect on locomotor activity (mice [7]) | Fold more potent than NBOMe counterpart in 5-HT2A-mediated calcium mobilization (human 5-HT2A receptors [2]) | Functional activity in the IP assay (5-HT2A receptor [9]) | Functional activity in the [3H]AA assay (5-HT2A receptor [10]) | Rat BMC ED50 (male rats [4]) | ED50 in the head twitch assay (mice [11]) | other results |
| --- | --- | --- | --- | --- | --- | --- | --- | --- | --- | --- | --- | --- | --- | --- | --- | --- |
| COc1cc(CC(C)N)c(OC)cc1I (stereo not drawn) [DOI, 1-(4-iodo-2,5-dimethoxyphenyl)propan-2-amine, reference compound] | 56.1 ± 4.9 nM | 109% | 47.7 ± 3 nM | 50% | significant increases in both behaviors occurring after 0.1, 0.3, and 1.0 mg/kg | significant increases in both behaviors occurring after 0.1, 0.3, and 1.0 mg/kg | no significant effects on body temperature at any dose tested | – | – | – | – | – | – | – | – | – |
| COc1cc(CCNCc2ccccc2OC)c(OC)cc1Cl [Compound 25C-NBOMe, 2-(4-chloro-2,5-dimethoxyphenyl)-N-[(2-methoxyphenyl)methyl]ethanamine] | 8.7 ± 1 nM | 104% | 178 ± 25 nM | 60% | Significant stimulation of shaking behavior occured after 0.03 and 0.1 mg/kg doses | stimulation of contractions occured after 0.03, 0.1 and 0.3 mg/kg doses | did not significantly alter body temperature at any dose tested | 61.7 ± 3.5 nM | 18 fold | dose-dependently reduced locomotor activity | – | – | – | – | – | DOM-appropriate responding (rats; dose of 0.03 mg/kg, ref Gatch and colleagues (2017)): < 20%; Substitution for DOM in drug discrimination (rats; ip, ref Gatch et al., 2017): fully substituted; Substitution for MDMA in drug discrimination (rats; ip, ref Gatch et al., 2017): only partially substituting |
| COc1cc(CCN)c(OC)cc1Cl [Compound 2C-C, 2-(4-chloro-2,5-dimethoxyphenyl)ethanamine] | 308 ± 21.6 nM | 95% | 77.6 ± 5.5 nM | 29% | Significant stimulation of both behaviors occurred after administration of 0.3, 1.0, and 3.0 mg/kg doses | Significant stimulation of both behaviors occurred after administration of 0.3, 1.0, and 3.0 mg/kg doses | failed to significantly alter body temperature at any dose tested | 4.57 ± 0.5 nM | – | – | 13 fold | full agonist | full agonist | – | – | Substitution for MDMA in drug discrimination [8]: fully substitutes |
| COc1cc(CCNCc2ccccc2OC)c(OC)cc1I [Compound 25I-NBOMe, 2-(4-iodo-2,5-dimethoxyphenyl)-N-[(2-methoxyphenyl)methyl]ethanamine] | 3.9 ± 0.4 nM | 108% | 88.9 ± 11 nM | 70% | Significant increases in shakes occured after the 0.1 and 0.3 mg/kg doses | increases in contractions occurred after the 0.03, 0.1, and 0.3 mg/kg doses | did not significantly alter body temperature at any dose tested | 34.7 ± 4.2 nM | 6 fold | dose-dependently reduced locomotor activity | – | – | – | 0.037 ± 0.011 mg/kg | 0.08 mg/kg | Fold more potent than 2C counterpart in inducing WDS (male rats [3]; rats, 25C-NBOMe vs 2C-C, 25I-NBOMe vs 2C-I): 10 fold; Rat WDS ED50 (male rats [3]; summed WDS over 2 h, rising phase of dose-effect function): 0.062 ± 0.026 mg/kg; Fold more potent than 2C-I at eliciting head twitch behavior (mice [11]): about 10 fold |
| COc1cccc([C@H](O)C2CCN(CCc3ccc(F)cc3)CC2)c1OC [Compound M100907, (R)-(2,3-dimethoxyphenyl){1-[2-(4-fluorophenyl)ethyl]-4-piperidinyl}methanol] | – | – | – | – | – | – | – | – | – | – | – | – | – | – | – | Effect on BMC induced by 25C-NBOMe (male rats [12]; [13]): significantly decreased; Effect on WDS induced by 25C-NBOMe (male rats [12]; [13]): significantly decreased WDS; Effect on BMC induced by 25I-NBOMe (male rats [12]; [14]): decreased; Effect on WDS induced by 25I-NBOMe (male rats [12]; [14]): decreased WDS; Effect on BMC induced by 2C-C (male rats [12]; [15]): decreased; Effect on WDS induced by 2C-C (male rats [12]; [15]): decreased WDS; Effect on BMC induced by 2C-I (male rats [12]; [16]): decreased; Effect on WDS induced by 2C-I (male rats [12]; [16]): decreased WDS; Effect on BMC induced by DOI (male rats [12]; [17]): significantly decreased shakes and contractions; Effect on WDS induced by DOI (male rats [12]; [17]): significantly decreased shakes and contractions; Selectivity for 5-HT2A over 5-HT2C and other receptor subtypes (5-HT2A): more than 100 fold |
| COc1cc(CCN)c(OC)cc1I [Compound 2C-I, 2-(4-iodo-2,5-dimethoxyphenyl)ethanamine] | 125 ± 13 nM | 89% | 47.2 ± 6.7 nM | 28% | Significant stimulation of shaking behavior ocurred after 1.0 and 3.0 mg/kg doses | increases in BMC occurred after 0.3, 1.0, and 3.0 mg/kg doses | failed to alter body temperature at any dose tested | 3.97 ± 0.7 nM | – | – | 8 fold | agonist | antagonist | 0.192 ± 0.060 mg/kg | 0.83 mg/kg | Substitution for prototypical hallucinogens like LSD in drug discrimination [8]: fully substitutes |
